From ChEMBL document CHEMBL4364301 (Eur J Med Chem, 2019)

Columns and labels:
Format in all cases: functional
VCaP [1] = assay: Antiproliferative activity against human VCaP cells assessed as T/C value at 1 x 10^1 uM incubated for 96 hrs by propidium iodide based 2D monolayer assay
In short: (§1)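 Cells were kept in RPMI 1640 with 25 mM HEPES, 10% FCS and gentamicin at 37 °C under 5% CO2, and plated at 4,000-20,000 cells/well. After 24 h recovery, compound in medium or medium alone (control wells) was added at 10 half-log concentrations from 0.0032 to 100 µM, in triplicate, with at most 0.3% DMSO. After 96 h, wells were PBS-washed, stained with 7 µg/ml PI and 0.1% Triton X-100, and fluorescence read at 530/620 nm. IC50 came from a 4-parameter fit, geometric mean.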

CWR22R [2] = assay: Antiproliferative activity against human 22Rv1 cells assessed as T/C value at 1 x 10^-2 uM incubated for 96 hrs by propidium iodide based 2D monolayer assay; in short: as §1
VCaP [3] = assay: Antiproliferative activity against human VCaP cells assessed as reduction in cell growth incubated for 96 hrs by propidium iodide based 2D monolayer assay
In short: (§2)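 VCaP cells in RPMI 1640 with 10% FCS at 37 °C, 5% CO2, seeded 4,000–20,000 cells/well and left 24 h before dosing. Compounds from DMSO stocks were diluted in half-log steps in medium, 10 concentrations 0.0032–100 μM, triplicate wells, max 0.3% DMSO. After 96 h, cells were washed, stained with 7 μg/ml propidium iodide plus 0.1% Triton X-100 for 1–2 h at room temperature, and fluorescence read at ex 530/em 620 nm.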

VCaP [4] = assay: Antiproliferative activity against human VCaP cells assessed as T/C value at 1 x 10^-2 uM incubated for 96 hrs by propidium iodide based 2D monolayer assay; in short: as §1
LNCaP [5] = assay: Antiproliferative activity against human LNCAP cells assessed as T/C value at 1 x 10^1 uM incubated for 96 hrs by propidium iodide based 2D monolayer assay; in short: as §1
VCaP [6] = assay: Antiproliferative activity against human VCaP cells assessed as T/C value at 3.2 uM incubated for 96 hrs by propidium iodide based 2D monolayer assay; in short: as §1
DU-145 [7] = assay: Antiproliferative activity against human DU145 cells assessed as T/C value at 3.2 x 10^1 uM incubated for 96 hrs by propidium iodide based 2D monolayer assay; in short: as §1
VCaP [8] = assay: Antiproliferative activity against human VCaP cells assessed as T/C value at 3.2 x 10^-2 uM incubated for 96 hrs by propidium iodide based 2D monolayer assay; in short: as §2
CWR22R [9] = assay: Antiproliferative activity against human 22Rv1 cells assessed as T/C value at 1 uM incubated for 96 hrs by propidium iodide based 2D monolayer assay; in short: as §1
DU-145 [10] = assay: Antiproliferative activity against human DU145 cells assessed as T/C value at 1 x 10^-2 uM incubated for 96 hrs by propidium iodide based 2D monolayer assay
In short: as §1, with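 “After” for “Cells were kept in RPMI 1640 with 25 mM HEPES, 10% FCS and gentamicin at 37 °C under 5% CO2, and plated at 4,000-20,000 cells/well. After”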

VCaP [11] = assay: Antiproliferative activity against human VCaP cells assessed as T/C value at 1 uM incubated for 96 hrs by propidium iodide based 2D monolayer assay; in short: as §1
CWR22R [12] = assay: Antiproliferative activity against human 22Rv1 cells assessed as T/C value at 1 x 10^1 uM incubated for 96 hrs by propidium iodide based 2D monolayer assay; in short: as §1
LNCaP [13] = assay: Antiproliferative activity against human LNCAP cells assessed as T/C value at 3.2 x 10^-2 uM incubated for 96 hrs by propidium iodide based 2D monolayer assay; in short: as §1
DU-145 [14] = assay: Antiproliferative activity against human DU145 cells assessed as T/C value at 1 x 10^-1 uM incubated for 96 hrs by propidium iodide based 2D monolayer assay
In short: as §1, with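 “After” for “Cells were kept in RPMI 1640 with 25 mM HEPES, 10% FCS and gentamicin at 37 °C under 5% CO2, and plated at 4,000-20,000 cells/well. After”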

LNCaP [15] = assay: Antiproliferative activity against human LNCAP cells assessed as T/C value at 3.2 x 10^-1 uM incubated for 96 hrs by propidium iodide based 2D monolayer assay; in short: as §1
DU-145 [16] = assay: Antiproliferative activity against human DU145 cells assessed as T/C value at 3.2 x 10^-2 uM incubated for 96 hrs by propidium iodide based 2D monolayer assay
In short: as §1, with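 “After” for “Cells were kept in RPMI 1640 with 25 mM HEPES, 10% FCS and gentamicin at 37 °C under 5% CO2, and plated at 4,000-20,000 cells/well. After”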

LNCaP [17] = assay: Antiproliferative activity against human LNCAP cells assessed as T/C value at 3.2 x 10^1 uM incubated for 96 hrs by propidium iodide based 2D monolayer assay; in short: as §1
CWR22R [18] = assay: Antiproliferative activity against human 22Rv1 cells assessed as T/C value at 1 x 10^-1 uM incubated for 96 hrs by propidium iodide based 2D monolayer assay; in short: as §1
DU-145 [19] = assay: Antiproliferative activity against human DU145 cells assessed as T/C value at 3.2 x 10^-1 uM incubated for 96 hrs by propidium iodide based 2D monolayer assay
In short: as §1, with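 “After” for “Cells were kept in RPMI 1640 with 25 mM HEPES, 10% FCS and gentamicin at 37 °C under 5% CO2, and plated at 4,000-20,000 cells/well. After”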

CWR22R [20] = assay: Antiproliferative activity against human 22Rv1 cells assessed as T/C value at 1 x 10^2 uM incubated for 96 hrs by propidium iodide based 2D monolayer assay; in short: as §1
CWR22R [21] = assay: Antiproliferative activity against human 22Rv1 cells assessed as T/C value at 3.2 x 10^1 uM incubated for 96 hrs by propidium iodide based 2D monolayer assay; in short: as §1
DU-145 [22] = assay: Antiproliferative activity against human DU145 cells assessed as T/C value at 3.2 x 10^-3 uM incubated for 96 hrs by propidium iodide based 2D monolayer assay
In short: as §1, with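 “After” for “Cells were kept in RPMI 1640 with 25 mM HEPES, 10% FCS and gentamicin at 37 °C under 5% CO2, and plated at 4,000-20,000 cells/well. After”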

CWR22R [23] = assay: Antiproliferative activity against human 22Rv1 cells assessed as T/C value at 3.2 x 10^-1 uM incubated for 96 hrs by propidium iodide based 2D monolayer assay; in short: as §1
DU-145 [24] = assay: Antiproliferative activity against human DU145 cells assessed as T/C value at 1 uM incubated for 96 hrs by propidium iodide based 2D monolayer assay
In short: as §1, with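 “After” for “Cells were kept in RPMI 1640 with 25 mM HEPES, 10% FCS and gentamicin at 37 °C under 5% CO2, and plated at 4,000-20,000 cells/well. After”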

CWR22R [25] = assay: Antiproliferative activity against human 22Rv1 cells assessed as T/C value at 3.2 uM incubated for 96 hrs by propidium iodide based 2D monolayer assay; in short: as §1
CWR22R [26] = assay: Antiproliferative activity against human 22Rv1 cells assessed as reduction in cell growth incubated for 96 hrs by propidium iodide based 2D monolayer assay; conditions: 22Rv1, 96 h
In short: as §1, with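 “After” for “Cells were kept in RPMI 1640 with 25 mM HEPES, 10% FCS and gentamicin at 37 °C under 5% CO2, and plated at 4,000-20,000 cells/well. After”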

DU-145 [27] = assay: Antiproliferative activity against human DU145 cells assessed as T/C value at 3.2 uM incubated for 96 hrs by propidium iodide based 2D monolayer assay; in short: as §1
DU-145 [28] = assay: Antiproliferative activity against human DU145 cells assessed as reduction in cell growth incubated for 96 hrs by propidium iodide based 2D monolayer assay; conditions: DU-145, 96 h
In short: as §1, with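 “After” for “Cells were kept in RPMI 1640 with 25 mM HEPES, 10% FCS and gentamicin at 37 °C under 5% CO2, and plated at 4,000-20,000 cells/well. After”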

VCaP [29] = assay: Antiproliferative activity against human VCaP cells assessed as T/C value at 3.2 x 10^-1 uM incubated for 96 hrs by propidium iodide based 2D monolayer assay; in short: as §2
CWR22R [30] = assay: Antiproliferative activity against human 22Rv1 cells assessed as T/C value at 3.2 x 10^-2 uM incubated for 96 hrs by propidium iodide based 2D monolayer assay; in short: as §1
DU-145 [31] = assay: Antiproliferative activity against human DU145 cells assessed as T/C value at 1 x 10^1 uM incubated for 96 hrs by propidium iodide based 2D monolayer assay
In short: as §1, with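 “After” for “Cells were kept in RPMI 1640 with 25 mM HEPES, 10% FCS and gentamicin at 37 °C under 5% CO2, and plated at 4,000-20,000 cells/well. After”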

SMILES	T/C (VCaP [1])	T/C (CWR22R [2])	IC50 (VCaP [3])	IC70 (VCaP [3])	T/C (VCaP [4])	T/C (LNCaP [5])	T/C (VCaP [6])	T/C (DU-145 [7])	T/C (VCaP [8])	T/C (CWR22R [9])	T/C (DU-145 [10])	T/C (VCaP [11])	T/C (CWR22R [12])	T/C (LNCaP [13])	T/C (DU-145 [14])	T/C (LNCaP [15])	T/C (DU-145 [16])	T/C (LNCaP [17])	T/C (CWR22R [18])	T/C (DU-145 [19])	also measured
CC(O)(CSc1cc(C(F)(F)F)cc(C(F)(F)F)c1)C(=O)Nc1cccc(C(F)(F)C(F)(F)F)c1 (racemic)	38%	109%	8.6 µM	11.7 µM	107%	8%	102%	8%	98%	107%	121%	93%	9%	99%	135%	111%	123%	6%	106%	135%	T/C (CWR22R [20]): 5%; T/C (CWR22R [21]): 7%; T/C (DU-145 [22]): 117%; T/C (CWR22R [23]): 107%; T/C (DU-145 [24]): 134%; T/C (CWR22R [25]): 75%; IC50 (CWR22R [26]): 4.2 µM; IC70 (CWR22R [26]): 5.41 µM; T/C (DU-145 [27]): 133%; IC50 (DU-145 [28]): 8.9 µM; IC70 (DU-145 [28]): 9.6 µM; T/C (VCaP [29]): 109%; T/C (CWR22R [30]): 112%; T/C (DU-145 [31]): 22%
CC(O)(COc1ccc(C(F)(F)C(F)(F)F)cc1)C(=O)Nc1cc(C(F)(F)F)cc(C(F)(F)F)c1 (racemic)	19%	109%	3 µM	4.16 µM	91%	9%	45%	3%	90%	107%	108%	94%	9%	87%	113%	93%	108%	2%	107%	123%	T/C (CWR22R [20]): 3%; T/C (CWR22R [21]): 5%; T/C (DU-145 [22]): 101%; T/C (CWR22R [23]): 108%; T/C (DU-145 [24]): 115%; T/C (CWR22R [25]): 29%; IC50 (CWR22R [26]): 2.5 µM; IC70 (CWR22R [26]): 3.11 µM; T/C (DU-145 [27]): 108%; IC50 (DU-145 [28]): 6.8 µM; IC70 (DU-145 [28]): 7.99 µM; T/C (VCaP [29]): 99%; T/C (CWR22R [30]): 115%; T/C (DU-145 [31]): 13%
